From ChEMBL document CHEMBL2021799, “Exploring the interplay of physicochemical properties, membrane permeability and giardicidal activity of some benzimidazole derivatives” (Eur J Med Chem, 2012) come the findings set out here.

Data set [1] concerns Caco-2. In words: Apparent permeability from apical to basolateral side of human Caco2 cells at 100 uM up to 90 mins. To be noted: caco-2, 1.5 h.
The nature of data set [2]: Distribution coefficient, log D of the compound. To be noted: octanol/water.
For data set [3], the system named is Giardia intestinalis. Nature of the data set: Antiparasitic activity against Giardia duodenalis IMSS:0989 after 48 hrs. Type of data set: functional, organism-based. To be noted: IMSS:0989, 48 h. The method in brief:
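G. duodenalis trophozoites grown in modified TYI-S-33 with 10% calf serum and bovine bile. 5 × 10⁴ trophozoites incubated 48 h at 37 °C with increasing compound concentrations; DMSO-treated trophozoites as negative control. An aliquot was then subcultured 48 h in fresh drug-free medium, trophozoites counted, and IC50 obtained by Probit analysis.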

In data set [4] the test system is Caco-2. In words: Apparent permeability from basolateral to apical side of human Caco2 cells at 100 uM up to 90 mins. To be noted: caco-2, 1.5 h. For orientation: Passage across Caco-2 layers is used to estimate intestinal permeability.
A short description of data set [5]: Aqueous solubility of the compound.
A short description of data set [6]: Lipophilicity, logkw of the compound by RP-HPLC analysis.
The test system of data set [7] is Caco-2. Nature of the data set: Influx ratio of permeability from basolateral to apical side over apical to basolateral side in human Caco2 cells at 100 uM up to 90 mins. To be noted: caco-2, 1.5 h.
The subject of data set [8] is Caco-2. Nature of the data set: Efflux ratio of permeability from apical to basolateral side over basolateral to apical side in human Caco2 cells at 100 uM up to 90 mins. To be noted: caco-2, 1.5 h.
Data set [9] concerns Giardia intestinalis. In words: Ratio of metronidazole IC50 to compound IC50 for Giardia duodenalis IMSS:0989. Type of data set: functional.
Setting [10] is: aqueous medium, not specified further.

In brackets after ≈: the same amount, converted by molar mass.

By Papp is commonly meant a coefficient for how fast a substance crosses the barrier. By logD is commonly meant the decadic logarithm of the distribution of all forms, ionised or not, between an organic phase and buffer at a given pH. A low value points to a more hydrophilic compound. As usually defined, the IC50 is the point on the concentration scale where inhibition reaches its midpoint. A word on the solubility: it is the dissolved amount per volume that the medium holds. With `Cn1c(C(F)(F)F)nc2cc(C(=O)O)ccc21`, the Papp turned out to be 9.83 ×10⁻⁶ cm/s in data set [1] and 7.25 ×10⁻⁶ cm/s in [4]. In data set [2], this compound returned a logD of 2.98. The compound also displayed an IC50 in [3] of 2770 nM. Also, the concentration in solution in [5] (setting [10]) (solubility) was 10.9 µg/mL (≈ 44.6 µM). The log1/S in data set [5] (buffer) stood at 4.35. Also, in data set [6], the logKw was determined as 1.47. The Ratio worked out at 1.35 in [7] and 0.74 in [8].
Turning to `Cn1c(S)nc2ccccc21`, the figures for the Papp in data set [1] and in data set [4] were 8.14 ×10⁻⁶ cm/s and 14.5 ×10⁻⁶ cm/s, respectively. In data set [2], this compound came in with a logD of 2.7. For the same compound, in data set [9], the “Ratio IC50” value stood at 67. For the same compound, in data set [3], the IC50 is 18 nM. Besides, the solubility in data set [5] (setting [10]) amounted to 36 µg/mL (≈ 219 µM). The compound also displayed a log1/S in data set [5] (buffer) of 3.65. The compound also displayed a logKw in [6] of 1.23. The values for the Ratio in data set [7] and in data set [8] were 0.56 and 1.78, respectively.
Regarding `COC(=O)Nc1nc2ccc(C(=O)c3ccccc3)cc2[nH]1` [MEBENDAZOLE], the Papp in data set [1] is 5.15 ×10⁻⁶ cm/s; in data set [4], 4.34 ×10⁻⁶ cm/s. Also, the logD in data set [2] was 3.73. Besides, half-maximal inhibition in data set [3] (IC50) was put at 55 nM. In [6], this compound came in with a logKw of 1.68.
`CSc1nc2ccc(Cl)cc2n1C` had an IC50 in data set [3] of 122 nM.
The same measure, in the same setting: the figure for `Cc1nc2ccc(Cl)cc2n1C` is 44 nM.
In the case of `Cn1c(N)nc2cc(Cl)ccc21`, the Papp in data set [1] was 5.21 ×10⁻⁶ cm/s; in data set [4], 9.57 ×10⁻⁶ cm/s. In data set [2], this compound registered a logD of 4.95. In [3], this compound came in with an IC50 of 242 nM. Moreover, in [5] (buffer), the log1/S was found to be 9.12. The solubility in [5] (buffer) was 0.0001 µg/mL (≈ 0.000551 µM). Besides, the logKw in [6] is reported as 3.19. Moreover, the results for the Ratio in data set [7] and in data set [8] were 0.54 and 1.83, respectively.
As to `CCCSc1ccc2nc(NC(=O)OC)[nH]c2c1` [ALBENDAZOLE], the results for the Papp in data set [1] and in [4] were 3.14 ×10⁻⁶ cm/s and 1.99 ×10⁻⁶ cm/s, respectively. The same compound displayed a logD in data set [2] of 3.83. The solubility in data set [5] (setting [10]) turned out to be 0.75 µg/mL (≈ 2.83 µM). Besides, the log1/S in data set [5] (buffer) is on record as 5.55. The same compound yielded a logKw in [6] of 1.95. The Ratio in data set [7] stood at 1.35; in data set [8], 0.74.
Consider `Cn1c(S)nc2ccc(Cl)cc21`, for which the figures for the Papp in data set [1] and in [4] were 14.1 ×10⁻⁶ cm/s and 27.2 ×10⁻⁶ cm/s, respectively. Besides, the logD in data set [2] came out at 3.47. In data set [9], the “Ratio IC50” value amounted to 27. In addition, the midpoint of inhibition in [3], the IC50, lay at 20 nM. Besides, the concentration in solution in [5] (setting [10]) (solubility) came to 0.588 µg/mL (≈ 2.96 µM). In [5] (buffer), the log1/S amounted to 5.59. This compound also showed a logKw in data set [6] of 1.9. Further, the figures for the Ratio in data set [7] and in [8] were 0.51 and 1.93, respectively.
`COC(=O)Nc1nc2ccccc2[nH]1` [CARBENDAZIM] showed a logD in [2] of 1.49. Further, in [5] (buffer), the log1/S amounted to 1.89 and the solubility worked out at 2441 µg/mL (≈ 12800 µM). Moreover, the logKw in [6] is on record as 0.9.
With `CSc1nc2cc(Cl)ccc2n1C`, the values for the Papp in data set [1] and in data set [4] were 7.59 ×10⁻⁶ cm/s and 14.2 ×10⁻⁶ cm/s, respectively. Also, in data set [2], the logD was found to be 4.11. Moreover, half-maximal inhibition in data set [3] (IC50) required 28 nM. The compound further had a solubility in [5] (setting [10]) of 0.0172 µg/mL (≈ 0.0809 µM). In addition, in data set [5] (buffer), the log1/S was 7.09. Besides, in [6], the logKw came to 2.46. Further, the Ratio turned out to be 0.53 in data set [7] and 1.87 in data set [8].
As for `CSc1nc2ccccc2n1C`, the Papp in data set [1] was determined as 7.12 ×10⁻⁶ cm/s; in [4] it was 9.57 ×10⁻⁶ cm/s. Further, in [2], the logD was determined as 3.33. Moreover, the IC50 in data set [3] was determined as 33 nM. Further, the solubility in data set [5] (setting [10]) was determined as 1.14 µg/mL (≈ 6.39 µM). In data set [5] (buffer), this compound displayed a log1/S of 5.19. This compound showed a logKw in [6] of 1.78. For the same compound, the Ratio worked out at 0.74 in data set [7] and 1.34 in data set [8].
For the compound `O=C(O)c1ccc2nc(C(F)(F)F)[nH]c2c1`, the results for the Papp in data set [1] and in data set [4] were 0.57 ×10⁻⁶ cm/s and 0.74 ×10⁻⁶ cm/s, respectively. Further, the IC50 in data set [3] was 172 nM. This compound came in with a solubility in [5] (setting [10]) of 0.189 µg/mL (≈ 0.819 µM).
Regarding `c1ccc2[nH]cnc2c1` [BENZIMIDAZOLE], the logD in data set [2] was 1.37. The compound also showed an IC50 in data set [3] of 137000 nM. In [5] (setting [10]), this compound yielded a solubility of 7600 µg/mL (≈ 64400 µM). This compound also yielded a log1/S in data set [5] (buffer) of 1.45. Besides, the logKw in data set [6] is 0.27.
Turning to `COC(=O)c1ccc2nc(C(F)(F)F)n(C)c2c1`, the Papp was found to be 39.2 ×10⁻⁶ cm/s in data set [1] and 21.8 ×10⁻⁶ cm/s in data set [4]. In [2], this compound came in with a logD of 3.86. The IC50 in data set [3] came to 3820 nM. The solubility in data set [5] (setting [10]) is 0.0859 µg/mL (≈ 0.333 µM). This compound also had a log1/S in data set [5] (buffer) of 6.47. The same compound yielded a logKw in [6] of 2.24. Also, the Ratio in [7] stood at 1.8; in data set [8], 0.55.
`CNC(=O)c1ccc2[nH]c(C(F)(F)F)nc2c1` had a logD in data set [2] of 2.68. This compound also yielded an IC50 in data set [3] of 320 nM. The compound further had a solubility in data set [5] (setting [10]) of 87.8 µg/mL (≈ 361 µM). Further, the log1/S in data set [5] (buffer) is reported as 3.6. This compound also registered a logKw in data set [6] of 1.21.
